# From PubChem
# Compounds with a hit are over-represented: about 1.2% of the library has one in this group of screens.
# Diaphorase inh: inhibits diaphorase or chemically oxidizes, flagging diaphorase assay artifacts; inhibition, % at 20 µM; 190,000 compounds, 0.69% hits; diaphorase resazurin-to-resorufin fluorescence, NADH, 16 min; bacterial (C. kluyveri) enzyme, not human;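 active = primary screen inhibition at 20 µM above a set limit, cut at about 50% in these data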;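 note: plate controls were DMSO with full reaction for no effect and wells lacking NADH for full effect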
#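 Assay system: diaphorase enzyme from Clostridium kluyveri; Input: enzyme working solution with 0.14 U/mL diaphorase; Timing: 16 min at room temperature; Technique: resorufin fluorescence, excitation 544 nm, emission 590 nm; Benchmarks: positive control minus NADH, DMSO neutral control.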
# HKDC1 inhibitor: blocks human hexokinase HKDC1 activity. Q2TB90. recombinant HKDC1, G6PDH/diaphorase resazurin coupled fluorescence. inhibition, % at 20 µM. 340,000 compounds, 0.16% hits. AID 493160;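 active = inhibition above about 35% when tested at 20 µM, limit read from the data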;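 note: plate controls were DMSO wells with enzyme for no effect and DMSO wells lacking enzyme for full effect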
# Target sequence (Q2TB90 whole entry, looked up): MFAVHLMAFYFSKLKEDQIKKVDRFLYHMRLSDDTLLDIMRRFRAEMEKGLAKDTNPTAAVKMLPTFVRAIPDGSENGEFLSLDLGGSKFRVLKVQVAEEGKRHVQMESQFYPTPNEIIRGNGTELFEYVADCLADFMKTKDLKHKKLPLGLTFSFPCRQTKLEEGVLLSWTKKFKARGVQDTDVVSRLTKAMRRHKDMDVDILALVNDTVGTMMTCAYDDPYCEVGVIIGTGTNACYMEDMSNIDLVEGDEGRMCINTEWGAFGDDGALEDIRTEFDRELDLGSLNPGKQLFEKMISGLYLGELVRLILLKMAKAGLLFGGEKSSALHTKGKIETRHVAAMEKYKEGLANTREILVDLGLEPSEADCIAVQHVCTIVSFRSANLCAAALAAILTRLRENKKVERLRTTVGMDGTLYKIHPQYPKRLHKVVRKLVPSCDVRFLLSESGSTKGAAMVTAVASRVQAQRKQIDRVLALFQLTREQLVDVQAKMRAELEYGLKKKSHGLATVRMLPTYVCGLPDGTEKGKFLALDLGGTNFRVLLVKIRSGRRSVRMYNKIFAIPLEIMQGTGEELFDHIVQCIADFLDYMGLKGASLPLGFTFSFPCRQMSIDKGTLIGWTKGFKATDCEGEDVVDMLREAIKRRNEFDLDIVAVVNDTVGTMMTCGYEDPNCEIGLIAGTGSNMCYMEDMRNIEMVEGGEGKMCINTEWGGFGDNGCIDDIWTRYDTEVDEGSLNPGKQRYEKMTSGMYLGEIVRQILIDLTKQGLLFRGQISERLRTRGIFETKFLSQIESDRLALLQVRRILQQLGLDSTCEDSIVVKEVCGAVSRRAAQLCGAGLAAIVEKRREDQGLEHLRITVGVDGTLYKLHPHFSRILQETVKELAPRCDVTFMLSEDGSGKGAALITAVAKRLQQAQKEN
#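 System: Recombinant HKDC1 hexokinase | Amount: HKDC1 at 5 µg/mL | Reagent: Glucose with 1 mM ATP | Doses: Single 20 µM dose | Incubation: Reaction time 90 min, room temperature, protected from light | Signal: Coupled resazurin fluorescence, excitation 525 nm, emission 613 nm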
# PfGluPho inh: PfG6PD (Plasmodium falciparum) enzyme inhibition | PfGluPho enzyme, NADPH resazurin-diaphorase fluorescence | inhibition, % at 20 µM | 350,000 compounds, 0.78% hits;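 active = inhibition reaching at least a set limit at 20 µM in the primary screen, cut at about 59% in these data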;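 note: 0% = DMSO wells with substrate and 100% = DMSO wells lacking glucose-6-phosphate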
# Diaph act CS: counter-screen for diaphorase-based assays: diaphorase activators and chemical reducers. Diaphorase/resazurin coupled assay, resorufin fluorescence, 16 min; active compounds read high; 1 = vehicle wells, 0 = NADH-free wells. activation factor at 20 µM. 190,000 compounds, 0.005% hits;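 active = diaphorase activity raised at least twofold by the compound at 20 µM; inactive = activation factor below 2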
#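 Material: bacterial diaphorase enzyme (C. kluyveri); amount: enzyme 0.07 U/mL final; reagent: NADH substrate 0.114 mM plus resazurin dye 0.1 mM, final; doses: single compound dose of 20 µM, 1% DMSO final; timing: 16 min enzyme reaction, ambient temperature; measured by: fluorescence of resorufin, 544 nm excitation, 590 nm emission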
# G6PDH CS: inhibits Leuconostoc G6PDH, flagging false hits in G6PDH-based assays | Purified L. mesenteroides G6PDH, diaphorase/resazurin coupled fluorescence, 45 min | inhibition, % at 5 µM | 200,000 compounds, 0.12% hits | AID 1020; in the data active = inhibition above about 50%
# The depositor's hits bear a star; / = no result given.
SMILES,Diaphorase inh,HKDC1 inhibitor,PfGluPho inh,Diaph act CS,G6PDH CS
COc1ccccc1/C=N/NC(=O)c1ccccc1Cl,10,-5,9,0.9,5
O=C1c2cccc3cccc(c23)C(=O)N1/N=C/c1ccc(O)cc1O,5,-3,-5,1,-1
Cc1nnc(N=c2ssnc2Cl)o1,/,-88,116*,/,/
CC1(C)N([O-])c2cc([N+](=O)[O-])ccc2[N+]1=O,/,20,70*,/,/
O=c1/c(=C\c2cc([N+](=O)[O-])cc([N+](=O)[O-])c2O)sc2nc3ccccc3n12,50*,33,46,0.5,-3
CCOC(=O)c1oc2nc(C(C)C)c3c(c2c1N)CC(C)(C)OC3,68*,33,48,0.3,12
O=C(Oc1c(CN2CCOCC2)cc(Cl)c2cccnc12)c1ccccc1F,50*,11,13,0.5,43
COCCCn1c(=N)c(C(N)=S)cc2c(=O)n3cccc(C)c3nc21,/,-3,40,/,/
CCCCCCn1ccc(=N)cc1,17,-4,0,0.8,14
COc1ccc(CCNC(=O)c2ccc3c(=O)n(Cc4ccco4)c(=S)[nH]c3c2)cc1OC,51*,-2,9,0.5,1
CCc1c(C)nc2ccc(Br)cc2c1SCCC#N,14,-12,21,0.9,6
Cc1c(C(=O)c2ccc(Cl)cc2[N+](=O)[O-])c2ccccn2c1CCC#N,64*,1,12,0.4,-1
O=C(O)C1Nc2c(O)cccc2C2C=CCC12 (stereo unspecified),78*,6,8,0.2,24
COC1=C(C)C(=O)C2=C(C1=O)C1C3CC4=C(C(=O)C(OC)=C(C)C4=O)C(CNC(=O)C(C)=O)N3C(C#N)C(C2)N1C (stereo unspecified),/,60*,120*,/,/
COc1ccc(-c2csc(NC(=O)c3ccccc3F)c2C(=O)O)cc1,/,3,47,/,/
Cc1c(Cl)cccc1NC(=O)CNC(=O)CCCc1nc2ccccc2c(=O)[nH]1,/,1,-7,/,/
COc1ccccc1NC(=S)Nc1cccc2cnccc12,65*,2,30,0.4,-6
COC(=O)c1c(NC(=O)COC(=O)C2CCC2)sc(C)c1C,/,-1,-7,/,/
C#CCOCCOCCOCCNc1nc(N2CCN(C(=O)CCCCCCCCCCNC(=O)[C@H](CCCCN)n3cc(C)nn3)CC2)nc(N2CCN(C(=O)CCCCCCCCCCNC(=O)[C@H](CCCN=C(N)N)n3cc(C[C@@H](C)CC)nn3)CC2)n1,/,1,60*,/,/
COc1ccc(CN(CCN(C)C)c2ccccn2)cc1,4,0,-5,1,11
Cn1c(C(=O)NCc2ccc3c(c2)OCO3)cc2sccc21,18,-3,20,0.8,9
O=C1C=CC(=O)N1c1ccccc1N1C(=O)C=CC1=O,/,-9,114*,/,/
CCn1c(SCC(=O)N/N=C/C=C\c2ccco2)nc2ccccc21,22,-9,48,0.8,-18
C[C@@H]1CCCCO[C@@H](CN(C)C(=O)Nc2ccccc2)[C@@H](C)CN([C@H](C)CO)C(=O)c2cc(N(C)C)ccc2O1,/,/,25,/,/
CCc1cc2c(=O)n(CCC(C)C)c(=S)[nH]c2s1,56*,-1,18,0.4,-6
SMILES,Diaphorase inh,HKDC1 inhibitor,PfGluPho inh,Diaph act CS,G6PDH CS
CN=c1scc(-c2cccs2)n1/N=C/c1ccccc1O,19,4,6,0.8,-2
CCOc1ncccc1C(=O)Nc1cc(S(=O)(=O)N(CC)CC)ccc1N1CCOCC1,/,-1,35,/,/
O=C(O)/C=C/C(=O)Nc1cc(F)ccc1F,/,0,-5,/,/
S=c1nc2ccccc2c2nc(-c3ccccc3)[nH]n12,77*,-21,40,0.2,6
CC(=NNC(=O)c1ccncc1)c1ccccc1O,/,-1,-40,/,/
O=[N+]([O-])c1ccc(Cl)c(S(=O)(=O)NC2=NCCC2)c1,/,-1,-9,/,/
O=C(Nc1ccc2nc(-c3ccccc3)[nH]c2c1)c1ccco1,15,3,70*,0.9,-22
N=C1/C(=C\c2ccc(-c3ccc(C(=O)O)cc3)o2)C(=O)N=C2SC=C(c3ccccc3)N12,/,40*,22,/,/
OCC1(Cc2ccccc2)CCN(CCCC2CCCC2)CC1,-1,-2,-6,1,0
CNC(CC(=O)c1ccc([N+](=O)[O-])cc1)C(Cl)(Cl)Cl (stereo unspecified),1,12,70*,1,22
COc1ccccc1NC(=O)C1CCN(S(=O)(=O)c2ccc3c(c2)NC(=O)C(C)S3)CC1 (stereo unspecified),/,8,-3,/,/
Cc1cn([C@H]2C[C@H](O)[C@@H](CNC/C=C/c3ccccc3[N+](=O)[O-])O2)c(=O)[nH]c1=O,/,/,10,/,/
O=C(CC1CC2CCC1C2)NCCc1ccc(Cl)cc1 (stereo unspecified),/,8,-1,/,/
CC1(C)Oc2cc(N)c([N+](=O)[O-])cc2O1,10,-3,-15,0.9,-1
COc1ccc(-c2csc(NC(=S)NC(=O)c3cccs3)n2)cc1OC,59*,1,4,0.4,-28
COc1ccc2nc(C)cc(SCC(=O)N/N=C/c3c(OC)ccc4ccccc34)c2c1,-2,13,-5,1,9
Cc1ccc(/C=N/n2c(-c3ccncc3)n[nH]c2=S)cc1,60*,-9,20,0.4,5
NS(=O)(=O)c1cccc(NC(=O)CC23CC4CC(C2)CC(CC(=O)Nc2cccc(S(N)(=O)=O)c2)(C4)C3)c1,/,6,-7,/,/
COc1cccc(CN2CCN(Cc3cc(OC)c(OC)cc3[N+](=O)[O-])CC2)c1,50*,12,4,0.5,15
COc1ccc(CC(=O)Oc2ccc(C)cc2Br)cc1S(=O)(=O)N1CCOCC1,/,5,-19,/,/
COc1ccc(Br)cc1C1CC(=O)N2CN(Cc3ccccc3)CSC2=C1C#N (stereo unspecified),57*,12,71*,0.4,21
COC(=O)c1sc(C(C)(C)C)cc1CSc1ccccc1,/,7,4,/,/
Cc1nc2ccccc2c(=O)n1/N=C/c1ccccc1O,/,-9,8,/,/
Cc1ccc(C(=O)/C=C/c2ccc(-c3ccc(C)cc3)o2)cc1,18,6,40,0.8,4
Cc1ccc(C2=NC(=O)/C(=C/c3cc(O)c(O)c(Br)c3)S2)cc1,81*,27,27,0.2,4
